In brackets after ≈: the same amount, converted by molar mass.
How the values were obtained:
[1] = Cytotoxicity against human KBV1 cells; type: functional; settings: KB-V1, read-out: ED50 (the source's name)
[2] = Cytotoxicity against human breast cancer cells; type: functional; settings: Cancer cell lines, read-out: ED50 (the source's name)
[3] = Cytotoxicity against human fibrosarcoma cells; type: functional; settings: Fibrosarcoma cell, read-out: ED50 (the source's name)
KB = assay: Cytotoxicity against human KB cells; type: functional; settings: read-out: ED50 (the source's name)
[4] = Cytotoxicity against human lung cancer cells; type: functional; settings: Cancer cell lines, read-out: ED50 (the source's name)
[5] = Cytotoxicity against human colon cancer cells; type: functional; settings: Cancer cell lines, read-out: ED50 (the source's name)
P388 = assay: Cytotoxicity against mouse P388 cells; type: functional; settings: read-out: ED50 (the source's name)
[6] = Cytotoxicity against human melanoma cells; type: functional; settings: Melanoma cell, read-out: ED50 (the source's name)
Plasmodium falciparum [7] = assay: Antimalarial activity against Plasmodium falciparum W2 in human erythrocytes after 24 hrs by [3H]hypoxanthine uptake; type: functional, organism-based
Method in brief: (§1)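 P. falciparum (D-6 chloroquine-sensitive, W-2 chloroquine-resistant) kept in type A+ human erythrocytes, RPMI-1640 with 32 mM NaHCO3, 35 mM HEPES and 10% heat-inactivated A+ plasma, 5% O2/5% CO2/90% N2, 37°. Assay: 0.5–1.0% parasitemia, 1.0% hematocrit, triplicates over 7-5000 ng/ml, 24 h. Then 0.5 µCi [3H]-hypoxanthine added for a further 18-24 h. Uninfected-cell dpm subtracted. IC50 by linear regression.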

Plasmodium falciparum [8] = assay: Antimalarial activity against Plasmodium falciparum D6 in human erythrocytes after 24 hrs by [3H]hypoxanthine uptake; type: functional, organism-based; method in brief: as §1

Row | Structure (SMILES) | EC50 [1] [µg/mL] | EC50 [2] [µg/mL] | EC50 [3] [µg/mL] | EC50 (KB) [µg/mL] | EC50 [4] [µg/mL] | EC50 [5] [µg/mL] | EC50 (P388) [µg/mL] | EC50 [6] [µg/mL] | IC50 (Plasmodium falciparum [7]) [µg/mL] | IC50 (Plasmodium falciparum [8]) [µg/mL]
1 | O=c1ccc2nccc3c4ccc(O)cc4n1c23 | > 20 | 2.6 (≈ 11 µM) | 3.5 (≈ 14.8 µM) | 2 (≈ 8.47 µM) | 3.8 (≈ 16.1 µM) | 4.8 (≈ 20.3 µM) | 1.5 (≈ 6.35 µM) | 5.4 (≈ 22.9 µM) | – | –
2 | COc1ccc2c3cc[n+]([O-])c4ccc(=O)n(c2c1)c34 | > 20 | 6 (≈ 22.5 µM) | 4.5 (≈ 16.9 µM) | 3.8 (≈ 14.3 µM) | 5.2 (≈ 19.5 µM) | 8.1 (≈ 30.4 µM) | 11.7 (≈ 43.9 µM) | 6.5 (≈ 24.4 µM) | – | –
3 | O=c1ccc2c3c(cc[n+]2[O-])c2ccc(O)cc2n13 | > 20 | 3.5 (≈ 13.9 µM) | 4.9 (≈ 19.4 µM) | 4.8 (≈ 19 µM) | 5.1 (≈ 20.2 µM) | 7.5 (≈ 29.7 µM) | 12 (≈ 47.6 µM) | 7 (≈ 27.8 µM) | – | –
4 | COc1ccc2c3ccnc4ccc(=O)n(c2c1)c43 | – | – | – | – | – | – | 1.4 (≈ 5.59 µM) | – | – | –
5 | COc1ccc2c(c1)[nH]c1c(CCC(=O)O)nccc12 | – | – | – | – | – | – | – | – | 2.98 (≈ 11 µM) | 3.14 (≈ 11.6 µM)
6 | C[C@@H]1CC[C@H]2[C@@H](C)C(=O)O[C@@H]3O[C@@]4(C)CC[C@@H]1[C@]32OO4 [ARTEMISININ] | – | – | – | – | – | – | – | – | 0.0018 (≈ 0.00638 µM) | 0.0027 (≈ 0.00956 µM)
7 | C=C1[C@@H](O)[C@@]2(O)OC[C@]34[C@H]2[C@@]2(C)[C@H](O)C(=O)C=C(C)[C@@H]2C[C@H]3OC(=O)[C@H](O)[C@@]14O [EURYCOMANONE] | 0.8 (≈ 1.96 µM) | 1.1 (≈ 2.69 µM) | 0.2 (≈ 0.49 µM) | 1.9 (≈ 4.65 µM) | 14.3 (≈ 35 µM) | 1.2 (≈ 2.94 µM) | > 20 | 8.2 (≈ 20.1 µM) | 0.0481 (≈ 0.118 µM) | 0.0477 (≈ 0.117 µM)
8 | OC(c1cc(C(F)(F)F)nc2c(C(F)(F)F)cccc12)C1CCCCN1 (configuration not stated) [MEFLOQUINE] | – | – | – | – | – | – | – | – | – | 0.0095 (≈ 0.0251 µM)
9 | C=C[C@H]1CN2CC[C@H]1C[C@H]2[C@H](O)c1ccnc2ccc(OC)cc12 [QUININE] | – | – | – | – | – | – | – | – | 0.114 (≈ 0.353 µM) | 0.0194 (≈ 0.0598 µM)
